Measurements reported in ChEMBL document CHEMBL4414632, “Design, Synthesis, and Biological Evaluation of Novel Indoles Targeting the Influenza PB2 Cap Binding Region” (J Med Chem, 2019).
Activity calls are given as the source filed them. No cut-off for these calls is given here.

What was measured:
[1] = Therapeutic index, ratio of CC50 for human A549 cells to IC50 for Influenza A virus (A/Puerto Rico/8/34(H1N1)); format: toxicity; settings: read-out: Ratio CC50/IC50
[2] = Displacement of gamma-[6-aminohexyl]-GTP-biotin from Influenza A virus A/Victoria/3/1975 (H3N2) N-terminal 6His-tagged PB2 (320 to 484 residues) expressed in Escherichia coli incubated for 1 hr by TR-FRET assay
[3] = Therapeutic index, ratio of CC50 for dog MDCK cells to IC50 for Influenza A virus A/[…]/3/1975 (H3N2); format: toxicity; settings: read-out: Ratio CC50/IC50
Influenza A virus [4] = test: Antiviral activity against Influenza A virus A/[…]/3/1975 (H3N2) infected in MDCK cells assessed as reduction in virus-induced cytopathic effect by measuring ATP level incubated for 24 hrs by ATPlite luminescence assay; format: functional, organism-based
Influenza A virus [5] = test: Antiviral activity against Influenza A virus (A/Puerto Rico/8/34(H1N1)) infected in human A549 cells assessed as reduction in virus neuraminidase level incubated for 24 hrs by fluorescence based assay; format: functional, organism-based; settings: A/Puerto Rico/8/1934(H1N1), A549, 24 h
Procedure, shortened: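 A549 cells, 6,000/well, seeded onto compound (nine four-fold dilutions) in Ham's F12 with 2% FBS, 1% Hepes, gentamycin, 24 h at 37°C, 5% CO2; then infected with A/Puerto Rico/8/34 at MOI 1 for further 24 h.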

Influenza A virus [6] = test: Antiviral activity against Influenza A virus (A/Taiwan/1/1986(H1N1)) infected in MDCK cells assessed as reduction in virus-induced cytopathic effect by measuring ATP level incubated for 24 hrs by ATPlite luminescence assay; format: functional, organism-based
[7] = Displacement of gamma-[6-aminohexyl]-GTP-biotin from Influenza B virus B/Brisbane/60/2008 C-terminal 6His-tagged PB2 (320 to 484 residues) expressed in Escherichia coli incubated for 1 hr by TR-FRET assay
[8] = Therapeutic index, ratio of CC50 for dog MDCK cells to IC50 for Influenza A virus (A/Taiwan/1/1986(H1N1)); format: toxicity; settings: read-out: Ratio CC50/IC50
Influenza A virus [9] = test: In vivo antiviral activity against Influenza A virus (A/Puerto Rico/8/34(H1N1)) infected in BALB/c mouse assessed as survival rate at 10 mg/kg, po administered bid for 10 days after 48 hrs post infection and observed for 21 days relative to control; format: functional, A/Puerto Rico/8/1934(H1N1)
Influenza A virus [10] = test: In vivo antiviral activity against Influenza A virus (A/Puerto Rico/8/34(H1N1)) infected in BALB/c mouse assessed as survival rate at 30 mg/kg, po administered bid for 10 days after 48 hrs post infection and observed for 21 days relative to control; format: functional, A/Puerto Rico/8/1934(H1N1)
[11] = molecular target: Glycogen synthase kinase-3 beta (Homo sapiens) (UniProt P49841); test: Inhibition of GSK3beta (unknown origin) at 1 uM
Chain of Glycogen synthase kinase-3 beta (Homo sapiens) (P49841 whole entry, looked up): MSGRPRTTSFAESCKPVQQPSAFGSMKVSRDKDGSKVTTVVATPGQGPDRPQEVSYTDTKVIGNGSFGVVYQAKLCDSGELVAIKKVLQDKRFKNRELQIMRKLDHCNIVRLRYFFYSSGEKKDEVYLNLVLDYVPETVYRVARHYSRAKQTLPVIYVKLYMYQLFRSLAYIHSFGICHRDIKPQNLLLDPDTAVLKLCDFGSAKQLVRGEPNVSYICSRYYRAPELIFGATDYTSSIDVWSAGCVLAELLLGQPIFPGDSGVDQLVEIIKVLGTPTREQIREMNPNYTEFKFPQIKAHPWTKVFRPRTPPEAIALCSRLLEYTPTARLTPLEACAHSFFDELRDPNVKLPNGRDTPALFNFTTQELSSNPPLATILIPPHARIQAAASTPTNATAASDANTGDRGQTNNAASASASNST

SMILES | selectivity ratio [1] | IC50 [2] [nM] | selectivity ratio [3] | IC50 (Influenza A virus [4]) [nM] | IC50 (Influenza A virus [5]) [nM] | IC50 (Influenza A virus [6]) [nM] | IC50 [7] [nM] | selectivity ratio [8] | Activity (Influenza A virus [9]) [%] | Activity (Influenza A virus [10]) [%] | inhibition [11]
N#Cc1cc(F)c2[nH]cc(-c3ncc(F)c(N[C@H]4C5CCC(CC5)[C@@H]4C(=O)O)n3)c2c1 | > 612 | 80 | 59 | 19 | 43 | 11 | 13000 | 97 |  |  | 
CCOC(=O)C1=C[C@@H](OC(CC)CC)[C@H](NC(C)=O)[C@@H](N)C1 [OSELTAMIVIR] | > 4130 |  |  |  | 31 |  |  |  | 38 |  | 
O=C(O)[C@H]1C2CCC(CC2)[C@@H]1Nc1nc(-c2c[nH]c3c(F)cc(F)cc23)ncc1F |  | 120 |  |  | 22 |  | > 50000 |  |  | 75 | inactive
Cc1cc(F)c2[nH]cc(-c3ncc(F)c(N[C@H]4C5CCC(CC5)[C@@H]4C(=O)O)n3)c2c1 | 1490 | 120 | 25 | 11 | 22 | 4 | 26000 | 75 |  |  | 
NC(=O)c1nc(F)cnc1O |  |  | > 3 | 35700 |  | 16800 |  | > 6 |  |  | 
O=C(O)[C@H]1C2CCC(CC2)[C@@H]1Nc1nc(-c2c[nH]c3c(F)cc(Cl)cc23)ncc1F | > 485 | 170 | 28 | 47 | 53 | 21 | > 50000 | 83 |  |  | 
